ChEMBL document CHEMBL4229514, “Synthesis and biological evaluation of novel benzofuroxan-based pyrrolidine hydroxamates as matrix metalloproteinase inhibitors with nitric oxide releasing activity” (Bioorg Med Chem, 2018)
Active and inactive are the calls of the source. The calls are words filed in the database; no cut-off is given here.

How the values were obtained:
[1] = test system: K562; assay: Antiproliferative activity against human K562 cells after 48 hrs by MTT assay; format: functional, cell-based; settings: K562, 48 h
Method in brief: (§1)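 Cells grown in RPMI1640 with 10% FBS at 37 °C, 5% CO₂; plated 5000 per well, 4 h attachment, then exposed to a range of compound concentrations for 48 h. 0.5% MTT added for 4 h, formazan dissolved in DMSO, absorbance read at 570 nm.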

[2] = Antiproliferative activity against human ES2 cells after 48 hrs by MTT assay; format: functional, cell-based; settings: ES-2, 48 h; method in brief: as §1
[3] = test system: HeLa; assay: Antimigratory activity against human HeLa cells at 1 uM after 24 hrs using crystal violet staining by inverted microscopic based transwell chamber assay; format: functional, cell-based
Method in brief: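 Uncoated Transwell chambers, 8 μm pore. 5×10⁴ HeLa cells seeded in upper chamber with compound (1 μM) in RPMI1640 containing 1% FBS; 10% FBS below as chemoattractant. 24 h at 37 °C; upper-side cells removed, membrane methanol-fixed 10 min, 0.5% crystal violet stained, migrated cells counted under inverted microscope.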

[4] = test system: HeLa; assay: Nitric oxide releasing activity in human HeLa cells assessed as nitrite accumulation at 100 uM after 5 hrs by Griess reagent based colorimetric assay; format: ADME, cell-based
Method in brief: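 HeLa cells (1×10⁵ per well) incubated 5 h with compound at 100 μM. Cell-free supernatant mixed 1:1 with Griess reagent for 10 min; absorbance at 540 nm; nitrite quantified against NaNO₂ standard curve.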

[5] = test system: H22; assay: Antitumor activity against […] xenografted in Kunming mouse assessed as increase in mouse survival rate at 100 mg/kg/day, ig once daily for 10 days relative to control; format: functional
Method in brief: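 Female Kunming mice (20±2 g, 4–6 weeks), randomized 10 per group, were inoculated subcutaneously with H22 cells (4 × 10⁷/mL) on day 0. Dosing was intragastric, once daily for ten days, with a PBS/5% DMSO vehicle group and a positive-control group. Body weight was recorded before each dose, and survival was checked daily. Mean survival time was compared with vehicle.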

[6] = Cytotoxicity against HUVEC after 48 hrs by MTT assay; format: cell-based; settings: human, HUVEC cells; method in brief: as §1
[7] = test system: HeLa; assay: Anti-invasive activity against human HeLa cells at 1 uM after 24 hrs using crystal violet staining by inverted microscopic based transwell chamber assay; format: functional, cell-based
Method in brief: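 Transwell chambers, 8 μm pore, upper side precoated with Matrigel. 1×10⁵ HeLa cells seeded with compound (1 μM) in RPMI1640 with 1% FBS; lower chamber 10% FBS as chemoattractant. After 24 h at 37 °C, non-invaded cells swabbed off; membranes methanol-fixed 10 min, stained 0.5% crystal violet, counted microscopically.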

[8] = test system: MDA-MB-231; assay: Antiproliferative activity against human MDA-MB-231 cells after 48 hrs by MTT assay; format: functional, cell-based; settings: MDA-MB-231, 48 h; method in brief: as §1
[9] = biological target: Matrix metalloproteinase-9 (Homo sapiens, UniProt P14780); assay: Inhibition of recombinant human MMP9 (Phe107 to Pro449 residues) expressed in Escherichia coli preincubated for 45 mins followed by […] substrate addition by fluorescence assay
Method in brief: (§2)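 Fluorometric kit assay: enzyme added to assay buffer equilibrated to 37 °C, then inhibitor (NNGH as kit control) added and preincubated 45 min at 37 °C; fluorogenic substrate added to start reaction; fluorescence read at Ex/Em 328/420 nm.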

[10] = test system: HeLa; assay: Anticlonogenic activity against human HeLa cells treated for 24 hrs measured after 2 weeks by crystal violet staining based inverted microscopic method; format: functional, cell-based
Method in brief: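 HeLa cells seeded at 500 per well, exposed to compound 24 h, then grown 2 weeks at 37 °C, 5% CO₂. Washed with PBS, methanol-fixed 15 min, stained 0.1% crystal violet 10 min; colonies of more than 50 cells counted under inverted microscope to give inhibition rate.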

[11] = biological target: 72 kDa type IV collagenase (Homo sapiens, UniProt P08253); assay: Inhibition of recombinant human MMP2 catalytic domain (Tyr110 to Asp452 residues) preincubated for 45 mins followed by […] substrate addition by fluorescence assay; method in brief: as §2
[12] = test system: MCF7; assay: Antiproliferative activity against human MCF7 cells after 48 hrs by MTT assay; format: functional, cell-based; settings: MCF7, 48 h; method in brief: as §1
[13] = test system: Mus musculus; assay: Toxicity in Kunming mouse xenografted with […] assessed as decrease in body weight at 100 mg/kg/day, ig once daily for 10 days; format: organism-based; settings: in vivo, po, 240 h
Method in brief: (§3)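 Female Kunming mice (20±2 g, 4–6 weeks), 10 per group, inoculated subcutaneously with H22 cells (4×10⁷/mL) on day 0. Compound 100 mg/kg/day given intragastrically once daily for 10 days; vehicle PBS with 5% DMSO. Body weight recorded before each dose; survival monitored daily.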

[14] = test system: HUVEC; assay: Anti-angiogenic activity against HUVEC assessed as reduction in tube formation at 1 uM after 8 hrs by inverted microscopic method; format: functional, cell-based; settings: Homo sapiens
Method in brief: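 Matrigel-coated wells gelled 30 min at 37 °C, 5% CO₂; 1×10⁵ HUVECs per well seeded in growth medium together with compound at 1 μM, vehicle control included. Incubated 8 h at 37 °C, 5% CO₂; capillary-like tube networks imaged under inverted microscope and quantified.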

[15] = test system: HeLa; assay: Antimigratory activity against human HeLa cells assessed as reduction in wound closure at 1 uM by inverted microscopic method; format: functional, cell-based; settings: TDE = time-dependent effect
Method in brief: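 2×10⁵ HeLa cells per well grown to confluence; pipette tip scratch made, cells treated with 1 μM compound and allowed to migrate; wound imaged by inverted microscope at 0, 12, 24 and 48 h, wound closure quantified.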

[16] = test system: A549; assay: Antiproliferative activity against human A549 cells after 48 hrs by MTT assay; format: functional, cell-based; settings: A549, 48 h; method in brief: as §1
[17] = test system: Thoracic aorta; assay: Anti-angiogenic activity against Sprague-Dawley rat thoracic aorta assessed as reduction in microvessel outgrowth arising fron aortic rings at 5 uM after 6 days by inverted microscopic method; format: functional, tissue-based
Method in brief: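 Thoracic aortas from 6-week-old male Sprague Dawley rats, perivascular tissue removed, cut into ~1 mm rings and embedded in Matrigel-coated wells. Rings treated with compound at 5 μM, vehicle control included, 6 days at 37 °C, 5% CO₂. Microvessel outgrowth imaged by inverted microscope; inhibition rate counted.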

[18] = test system: HeLa; assay: Antiproliferative activity against human HeLa cells after 48 hrs by MTT assay; format: functional, cell-based; method in brief: as §1
[19] = test system: Mus musculus; assay: Toxicity in Kunming mouse xenografted with […] assessed as increase in body weight at 100 mg/kg/day, ig once daily for 10 days; format: organism-based; settings: in vivo, po, 240 h; method in brief: as §3

Sequence of 72 kDa type IV collagenase (P08253 whole entry, the tested form may be a part): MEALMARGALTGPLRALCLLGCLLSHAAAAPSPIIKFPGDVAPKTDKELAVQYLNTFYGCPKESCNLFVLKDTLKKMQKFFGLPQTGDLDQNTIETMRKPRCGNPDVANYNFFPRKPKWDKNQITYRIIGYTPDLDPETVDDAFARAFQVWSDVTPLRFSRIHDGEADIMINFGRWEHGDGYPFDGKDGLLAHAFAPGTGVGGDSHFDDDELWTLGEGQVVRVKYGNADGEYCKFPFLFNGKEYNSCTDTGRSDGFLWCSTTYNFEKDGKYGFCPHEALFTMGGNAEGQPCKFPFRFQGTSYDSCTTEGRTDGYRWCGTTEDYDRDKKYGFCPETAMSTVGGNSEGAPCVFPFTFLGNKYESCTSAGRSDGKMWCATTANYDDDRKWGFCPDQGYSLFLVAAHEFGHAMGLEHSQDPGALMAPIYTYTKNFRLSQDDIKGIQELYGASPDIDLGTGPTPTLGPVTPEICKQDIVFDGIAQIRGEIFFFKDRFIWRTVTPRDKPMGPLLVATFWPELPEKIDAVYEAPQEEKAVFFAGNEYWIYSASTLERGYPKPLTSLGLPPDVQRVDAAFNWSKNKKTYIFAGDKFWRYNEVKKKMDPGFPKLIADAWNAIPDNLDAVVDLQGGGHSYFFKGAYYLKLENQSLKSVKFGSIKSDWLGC
Sequence of Matrix metalloproteinase-9 (P14780 whole entry): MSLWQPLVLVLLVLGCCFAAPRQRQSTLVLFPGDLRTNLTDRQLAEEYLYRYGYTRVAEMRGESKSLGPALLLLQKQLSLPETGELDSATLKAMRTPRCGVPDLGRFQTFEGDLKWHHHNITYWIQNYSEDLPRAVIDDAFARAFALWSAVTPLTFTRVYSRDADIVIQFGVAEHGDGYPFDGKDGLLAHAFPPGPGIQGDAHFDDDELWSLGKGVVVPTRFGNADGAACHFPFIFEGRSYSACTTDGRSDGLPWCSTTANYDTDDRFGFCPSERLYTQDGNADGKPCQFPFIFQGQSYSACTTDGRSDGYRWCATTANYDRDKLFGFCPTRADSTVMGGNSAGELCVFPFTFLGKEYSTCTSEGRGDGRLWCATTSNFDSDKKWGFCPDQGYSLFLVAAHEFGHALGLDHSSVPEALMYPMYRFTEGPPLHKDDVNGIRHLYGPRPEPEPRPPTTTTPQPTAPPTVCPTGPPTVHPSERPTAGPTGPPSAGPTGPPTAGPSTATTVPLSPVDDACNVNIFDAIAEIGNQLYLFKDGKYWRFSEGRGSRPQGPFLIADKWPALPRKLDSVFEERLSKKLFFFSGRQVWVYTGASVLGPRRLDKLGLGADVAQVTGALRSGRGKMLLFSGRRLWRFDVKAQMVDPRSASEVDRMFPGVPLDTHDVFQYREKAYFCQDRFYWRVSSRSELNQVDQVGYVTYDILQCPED

Structure (SMILES)	IC50 [1] [µM]	IC50 [2] [µM]	Activity [3]	Nitrite concentration [4] [µM]	Activity [5]	CC50 at 48 h [6] [µM]	Activity [7]	IC50 [8] [µM]	IC50 [9] [µM]	Activity [10]	IC50 [11] [µM]	IC50 [12] [µM]	Activity [13]	Activity [14]	Activity [15]	IC50 [16] [µM]	Activity [17]	IC50 [18] [µM]	Activity [19]
O=C(N[C@H]1C[C@@H](C(=O)NO)N(S(=O)(=O)c2ccc(Oc3ccccc3)cc2)C1)c1ccc2no[n+]([O-])c2c1	3.56	7.47	Active	34.43	40.48%	32.5	Active	7.01	0.162	Active	0.102	4.19	Toxic	Active	Tde	5.1	Active	3.82	
COc1ccc(/C=C/C(=O)N2C[C@@H](NC(=O)c3cccnc3)C[C@H]2C(=O)NO)cc1OC	> 200	> 200	Active		Active	39.8	Active	> 200	0.36	Active	0.266	> 200		Active		78.2	Active	185	Toxic
COc1ccc(/C=C/C(=O)N2C[C@@H](NC(=O)c3cccc4no[n+]([O-])c34)C[C@H]2C(=O)NO)cc1OC	11.2	17.4		25.51		42.3	Active	16.5	0.524	Active	0.414	23.4		Active		25.6	inactive	14.1	
COc1ccc(/C=C/C(=O)N2C[C@@H](NC(=O)c3ccc4no[n+]([O-])c4c3)C[C@H]2C(=O)NO)cc1OC	4.61	14.1		33.11		36.3	Active	9.81	0.388	Active	0.345	10.7		Active		13.2	Active	6.49	
O=C(N[C@H]1C[C@@H](C(=O)NO)N(S(=O)(=O)c2ccc(Oc3ccccc3)cc2)C1)c1cccc2no[n+]([O-])c12	4.58	8.26		27.87		37.2	Active	4.19	0.242	Active	0.182	13		Active		21.5	inactive	7.24	
